The source of these data is ChEMBL document CHEMBL3593239, “PABA/NO lead optimization: Improved targeting of cytotoxicity to glutathione S-transferase P1-overexpressing cancer cells” (Bioorg Med Chem, 2015).

Series [1] can be described thus: Stability of the compound in phosphate buffer assessed as pseudo-first order rate constant at pH 7.4 at 37 degC by HPLC trapping method in presence of GSH. Type of series: physicochemical.
Another series deals with U-937. Put plainly: Cytotoxicity against human U937 cells assessed as growth inhibition after 72 hrs by MTT assay. The note with it: U-937, 72 h. Type of series: functional, cell-based. In outline:
(§1)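 HL-60 and U937 cells from ATCC, grown per supplier protocol, seeded and exposed to increasing concentrations for 72 h. Viability was read with a Promega assay run per the manufacturer's protocol. Six repeats per concentration, three independent experiments. IC50 derived by curve fitting.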
In general terms: Tetrazolium dyes change colour on reduction, which living cells bring about.

The subject of series [2] is HL-60. Put plainly: Induction of apoptosis in human HL60 cells assessed as cleavage of PARP at 10 uM after 24 hrs by Western blot analysis. Type of series: functional, cell-based. A general note: In western blotting, separated proteins are transferred to a membrane and probed.
Series [3] has as its target T1, Glutathione S-transferase P (Homo sapiens, UniProt P09211). Put plainly: Drug metabolism in human HL-60 cells assessed as GSTP1-mediated metabolite formation at 1 uM after 10 mins by LC-MS/MS analysis. Type of series: ADME, cell-based. The note with it: hl-60, 10 min. In outline:
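HL-60 cells plated in flasks and incubated overnight at 37 °C, then treated with 1 µM compound for varying times. Cells broken by two freeze (−80 °C)/thaw (37 °C) cycles in 0.1% formic acid/acetonitrile 3:7. Precipitate spun out at 14,000g for 15 min. Supernatant filtered and analysed by LC–MS/MS on C18 with acetonitrile/water/0.1% formic acid gradient and ESI-QTOF detection.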

Series [4] deals with HL-60. Put plainly: Induction of apoptosis in human HL60 cells assessed as activation of caspase 7 at 10 uM after 24 hrs by Western blot analysis. Type of series: functional, cell-based.
Series [5] deals with T1, Glutathione S-transferase P. Put plainly: Prodrug conversion in phosphate buffer assessed as GSTP1 (unknown origin)-mediated nitric oxide release at 1 uM at pH 7.4 at 37 degC after 1 to 30 mins by LC/MS-MS analysis. The note with it: pH 7.4, 1 µM. Type of series: ADME. In a few lines: (§2)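 Test compound at 1 µM reacted with 4 mM GSH containing 4 nM GSTP1 in 0.1 M phosphate, pH 7.4, at 37 °C. Products identified by LC–MS traces taken at 60 s and 30 min.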

For series [6] the target is unchanged. Put plainly: Prodrug conversion in phosphate buffer assessed as GSTP1 (unknown origin)-mediated nitric oxide release […] measured per mol of compound at pH 7.4 at 37 degC by chemiluminescence assay in presence of GSH. Type of series: ADME.
Series [7] can be described thus: Stability of the compound in phosphate buffer assessed as first-order initial rate constant for hydrolysis at pH 7.4 at 37 degC by HPLC trapping method. Type of series: physicochemical.
In series [8] the test system is HL-60. Put plainly: Induction of apoptosis in human HL60 cells assessed as activation of caspase 8 at 10 uM after 24 hrs by Western blot analysis. Type of series: functional, cell-based.
In series [9] the target is T1, Glutathione S-transferase P. Put plainly: Drug metabolism in phosphate buffer assessed as formation of GSTP1 (unknown origin)-mediated (S)-2-amino-5-((R)-1-(carboxymethylamino)-3-(4-cyano-5-(4-(methylamino)benzoyloxy)-2-nitrophenylthio)-1-oxopropan-2-ylamino)-5-oxopentanoic acid at 1 uM at pH 7.4 at 37 degC after 1 to 30 mins by LC-MS/MS analysis in presence of GSH. Type of series: ADME. The note with it: pH 7.4, 1 µM. In outline:
as §2

Series [10] deals with HL-60. Put plainly: Cytotoxicity against human HL60 cells assessed as growth inhibition after 72 hrs by MTT assay. Type of series: functional, cell-based. The note with it: HL-60, 72 h. In outline: as §1
Series [11] concerns HL-60. Put plainly: Induction of SAPK/JNK phosphorylation in human HL-60 cells at 5 to 20 uM after 24 hrs by Western blot analysis.
Series [12] deals with T2, Glutathione S-transferase A1 (Homo sapiens, UniProt P08263).
T2 sequence (P08263 whole entry): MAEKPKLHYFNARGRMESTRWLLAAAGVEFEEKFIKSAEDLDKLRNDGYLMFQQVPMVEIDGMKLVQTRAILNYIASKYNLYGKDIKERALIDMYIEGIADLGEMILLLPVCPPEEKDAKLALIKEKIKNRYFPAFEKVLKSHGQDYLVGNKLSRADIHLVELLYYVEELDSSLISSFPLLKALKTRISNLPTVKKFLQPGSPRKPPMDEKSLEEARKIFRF
Put plainly: Drug metabolism in phosphate buffer assessed as ratio of GSTA1 (unknown origin)-mediated (S)-2-amino-5-((R)-1-(carboxymethylamino)-3-(4-cyano-5-hydroxy-2-nitrophenylthio)-1-oxopropan-2-ylamino)-5-oxopentanoic acid formation from nitric oxide release pathway to GSTA1 (unknown origin)-mediated (Z)-1-(4-cyano-5-hydroxy-2-nitrophenoxy)-3,3-dimethyltriaz-1-ene 2-oxide formation from nitric oxide retained pathway at 1 uM at pH 7.4 at 37 degC after 30 mins by LC-MS/MS analysis in presence of GSH. Type of series: ADME. The note with it: pH 7.4, 0.5 h. In a few lines:
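Products analysed by LC–MS. The ratio is the NO-release-pathway product over the NO-retained-pathway phenolic product.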

The nature of series [13]: Stability of the compound in phosphate buffer assessed as first-order initial rate constant for hydrolysis at pH 7.4 at 25 degC by HPLC trapping method. Type of series: physicochemical.

Structures are written as SMILES. Activity calls are given as the source filed them. No cut-off for these calls is given here. Where only a bound is given, the exact number is not on record here.

T1 sequence (P09211 whole entry): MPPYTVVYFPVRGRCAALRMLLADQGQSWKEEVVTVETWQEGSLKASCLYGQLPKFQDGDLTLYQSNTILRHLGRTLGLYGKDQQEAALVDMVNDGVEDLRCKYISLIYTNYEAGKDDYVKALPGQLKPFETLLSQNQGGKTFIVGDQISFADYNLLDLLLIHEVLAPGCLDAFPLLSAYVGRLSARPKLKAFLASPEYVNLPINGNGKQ

`CNc1ccc(C(=O)Oc2cc(O/N=[N+](\[O-])N(C)C)c([N+](=O)[O-])cc2C#N)cc1`: the figures for the K in series [1], in series [7] and in [13] were 5.1 ×10⁻³ /s, 1.1 ×10⁻⁴ /s and 0.3 ×10⁻⁵ /s, respectively. The figures for the IC50 in the series on U-937 and in the series on HL-60 [10] were 6.5 µM and 9 µM, respectively. The result in the series with HL-60 [2], in the series with HL-60 [4], in the series on HL-60 [8] and with HL-60 [11] was Active. Further, the Drug metabolism result in series [3], in [5] and in series [9] was “metabolite_detected” throughout. Further, the NO yield in series [6] was more than 1.9 mol/mol. In series [12], the Ratio was determined as 1.

Broadly, the IC50 is the concentration needed to halve the response being measured.
